Test results published in ChEMBL document CHEMBL1165943, “Design and synthesis of new anticancer pyrimidines with multiple-kinase inhibitory effect” (Bioorg Med Chem, 2010).
Active and inactive are the calls of the source. No cut-off for these calls is given here.

What was measured:
[1] = tested on: A498; experiment: Growth inhibition of human A498 cells after 48 hrs by sulforhodamine B assay; assay type: functional, cell-based; conditions: A498, 48 h; for CC50: read-out: LC50 (the source's name)
Procedure, shortened: (§1)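 Five-dose SRB assay. Cells in RPMI 1640 with 5% FBS and 2 mM L-glutamine were seeded at 5,000–40,000 cells/well, with a TCA-fixed time-zero plate (Tz) taken at 24 h. Compound stocks were in DMSO, serially diluted 10-fold or ½-log to five concentrations, and incubated 48 h at 37 °C. Plates were stained with SRB and read at 515 nm. IC₅₀ was taken where [(Ti−Tz)/(C−Tz)]×100 = 50.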

[2] = tested on: ACHN; experiment: Growth inhibition of human ACHN cells after 48 hrs by sulforhodamine B assay; assay type: functional, cell-based; procedure, shortened: as §1
[3] = tested on: NCI-H322M; experiment: Cytotoxicity against human NCI-H322M cells assessed as cell growth at 0.001 uM after 48 hrs by sulforhodamine B assay; assay type: functional; conditions: read-out: Activity
[4] = tested on: Malme-3M; experiment: Cytotoxicity against human MALME-3M cells assessed as cell growth at 0.001 uM after 48 hrs by sulforhodamine B assay; assay type: functional; conditions: read-out: Activity
[5] = tested on: OVCAR-4; experiment: Cytotoxicity against human OVCAR4 cells assessed as cell growth at 0.001 uM after 48 hrs by sulforhodamine B assay; assay type: functional; conditions: OVCAR-4, 48 h, read-out: Activity
[6] = tested on: OVCAR-8; experiment: Cytotoxicity against human OVCAR8 cells assessed as cell growth at 0.001 uM after 48 hrs by sulforhodamine B assay; assay type: functional; conditions: OVCAR-8, 48 h, read-out: Activity
[7] = tested on: NCI/ADR-RES; experiment: Cytotoxicity against human NCI/ADR-RES cells assessed as cell growth at 0.001 uM after 48 hrs by sulforhodamine B assay; assay type: functional; conditions: read-out: Activity
[8] = tested on: 786-0; experiment: Cytotoxicity against human 786-0 cells assessed as cell growth at 0.001 uM after 48 hrs by sulforhodamine B assay; assay type: functional; conditions: 786-0, 48 h, read-out: Activity
Procedure, shortened: (§2)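 Cells grown in RPMI 1640 with 5% FBS and 2 mM L-glutamine, seeded at 5,000–40,000 cells/well by doubling time. Time-zero plates TCA-fixed after 24 h. Five concentrations (10-fold or half-log dilutions from DMSO stock) added; 48 h at 37 °C, 5% CO2. Cold TCA fixation (final 10%, 60 min, 4 °C), 0.4% SRB stain, dye solubilized in 10 mM trizma base, A515.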

[9] = tested on: EKVX; experiment: Cytotoxicity against human EKVX cells assessed as cell growth at 100 nM after 48 hrs by sulforhodamine B assay; assay type: functional; conditions: read-out: Activity
[10] = tested on: IGROV-1; experiment: Cytotoxicity against human IGROV1 cells assessed as cell growth at 100 nM after 48 hrs by sulforhodamine B assay; assay type: functional; conditions: IGROV-1, 48 h, read-out: Activity
[11] = tested on: OVCAR-3; experiment: Cytotoxicity against human OVCAR-3 cells assessed as cell growth at 100 nM after 48 hrs by sulforhodamine B assay; assay type: functional; conditions: OVCAR-3, 48 h, read-out: Activity
[12] = tested on: 786-0; experiment: Cytotoxicity against human 786-0 cells assessed as cell growth at 100 nM after 48 hrs by sulforhodamine B assay; assay type: functional; conditions: 786-0, 48 h, read-out: Activity; procedure, shortened: as §2
[13] = tested on: A549; experiment: Cytotoxicity against human A549 cells assessed as cell growth at 0.01 uM after 48 hrs by sulforhodamine B assay; assay type: functional; conditions: A549, 48 h, read-out: Activity; procedure, shortened: as §2
[14] = tested on: SF-295; experiment: Cytotoxicity against human SF295 cells assessed as cell growth at 10 uM after 48 hrs by sulforhodamine B assay; assay type: functional; conditions: SF-295, 48 h, read-out: Activity
[15] = tested on: SF-539; experiment: Cytotoxicity against human SF539 cells assessed as cell growth at 10 uM after 48 hrs by sulforhodamine B assay; assay type: functional; conditions: SF-539, 48 h, read-out: Activity
[16] = tested on: EKVX; experiment: Cytotoxicity against human EKVX cells assessed as cell growth at 0.01 uM after 48 hrs by sulforhodamine B assay; assay type: functional; conditions: read-out: Activity
[17] = tested on: NCI-H322M; experiment: Cytotoxicity against human NCI-H322M cells assessed as cell growth at 0.01 uM after 48 hrs by sulforhodamine B assay; assay type: functional; conditions: read-out: Activity
[18] = tested on: SK-MEL-5; experiment: Cytotoxicity against human SK-MEL-5 cells assessed as cell growth at 10 uM after 48 hrs by sulforhodamine B assay; assay type: functional; conditions: SK-MEL-5, 48 h, read-out: Activity
[19] = tested on: NCI/ADR-RES; experiment: Cytotoxicity against human NCI/ADR-RES cells assessed as cell growth at 10 uM after 48 hrs by sulforhodamine B assay; assay type: functional; conditions: read-out: Activity
[20] = tested on: 786-0; experiment: Cytotoxicity against human 786-0 cells assessed as cell growth at 10 uM after 48 hrs by sulforhodamine B assay; assay type: functional; conditions: 786-0, 48 h, read-out: Activity; procedure, shortened: as §2
[21] = tested on: A498; experiment: Cytotoxicity against human A498 cells assessed as cell growth at 10 uM after 48 hrs by sulforhodamine B assay; assay type: functional; conditions: A498, 48 h, read-out: Activity; procedure, shortened: as §2
[22] = tested on: BT-549; experiment: Cytotoxicity against human BT549 cells assessed as cell growth at 10 uM after 48 hrs by sulforhodamine B assay; assay type: functional; conditions: BT-549, 48 h, read-out: Activity; procedure, shortened: as §2
[23] = tested on: T47D; experiment: Cytotoxicity against human T47D cells assessed as cell growth at 10 uM after 48 hrs by sulforhodamine B assay; assay type: functional; conditions: read-out: Activity
[24] = tested on: MDA-MB-231; experiment: Cytotoxicity against human MDA-MB-231 cells assessed as cell growth at 100 nM after 48 hrs by sulforhodamine B assay; assay type: functional; conditions: MDA-MB-231, 48 h, read-out: Activity
[25] = tested on: SF-295; experiment: Cytotoxicity against human SF295 cells assessed as cell growth at 1 uM after 48 hrs by sulforhodamine B assay; assay type: functional; conditions: SF-295, 48 h, read-out: Activity
[26] = tested on: BT-549; experiment: Cytotoxicity against human BT549 cells assessed as cell growth at 0.01 uM after 48 hrs by sulforhodamine B assay; assay type: functional; conditions: BT-549, 48 h, read-out: Activity; procedure, shortened: as §2
[27] = tested on: IGROV-1; experiment: Cytotoxicity against human IGROV1 cells assessed as cell growth at 1 uM after 48 hrs by sulforhodamine B assay; assay type: functional; conditions: IGROV-1, 48 h, read-out: Activity
[28] = tested on: K562; experiment: Growth inhibition of human K562 cells after 48 hrs by sulforhodamine B assay; assay type: functional, cell-based; conditions: for CC50: read-out: LC50 (the source's name)
Procedure, shortened: (§3)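 Cells grown in RPMI 1640 with 5% FBS and 2 mM L-glutamine, seeded at 5,000–40,000 cells/well according to doubling time. After 24 h, time-zero plates are TCA-fixed. Five concentrations (10-fold or ½log dilutions, DMSO stocks) are applied for 48 h at 37 °C, 5% CO₂. Cells are TCA-fixed, SRB-stained and read at 515 nm. IC₅₀ is taken from [(Ti−Tz)/(C−Tz)]×100 = 50.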

[29] = tested on: OVCAR-5; experiment: Cytotoxicity against human OVCAR5 cells assessed as cell growth at 1 uM after 48 hrs by sulforhodamine B assay; assay type: functional; conditions: OVCAR-5, 48 h, read-out: Activity
[30] = tested on: ACHN; experiment: Cytotoxicity against human ACHN cells assessed as cell growth at 1 uM after 48 hrs by sulforhodamine B assay; assay type: functional; conditions: read-out: Activity; procedure, shortened: as §2
[31] = tested on: NCI-H23; experiment: Growth inhibition of human NCI-H23 cells after 48 hrs by sulforhodamine B assay; assay type: functional, cell-based; conditions: NCI-H23, 48 h; for CC50: read-out: LC50 (the source's name); procedure, shortened: as §3

## CC(=O)Nc1cccc(-c2ccc(-c3ccnc(NC(=O)Nc4cc(C(F)(F)F)cc(C(F)(F)F)c4)n3)cn2)c1.Cl
[1]
  GI50: 6.13 µM
  IC50: 6.13 µM
  TGI: 22.2 µM
  CC50: 59.2 µM
[2]
  GI50: 3.83 µM
  IC50: 3.83 µM
  LC50 (50% lethal concentration): 47.1 µM
  TGI: 15.5 µM
[3]
  growth at 0.001 µM: 91%
[4]
  growth at 0.001 µM: 92%
[5]
  growth at 0.001 µM: 32%
[6]
  growth at 0.001 µM: 102%
[7]
  growth at 0.001 µM: 95%
[8]
  growth at 0.001 µM: 96%
[9]
  growth at 0.1 µM: 63%
[10]
  growth at 0.1 µM: 89%
[11]
  growth at 0.1 µM: 67%
[12]
  growth at 0.1 µM: 62%
[13]
  growth at 0.01 µM: 67%
[14]
  growth at 10 µM: -33%
[15]
  growth at 10 µM: -98%
[16]
  growth at 0.01 µM: 79%
[17]
  growth at 0.01 µM: 88%
[18]
  growth at 10 µM: 100%
[19]
  growth at 10 µM: 8%
[20]
  growth at 10 µM: 100%
[21]
  growth at 10 µM: -77%
[22]
  growth at 10 µM: -97%
[23]
  growth at 10 µM: -14%
[24]
  growth at 0.1 µM: 77%
[25]
  growth at 1 µM: -15%
[26]
  growth at 0.01 µM: 91%
[27]
  growth at 1 µM: -2%
[28]
  TGI: inactive
[28]; K562, 48 h
  GI50: 1.87 µM
  IC50: 1.87 µM
  CC50: > 100 µM
[29]
  growth at 1 µM: 62%
[30]
  growth at 1 µM: 20%
[31]
  GI50: 2.24 µM
  IC50: 2.24 µM
  TGI: 6.94 µM
  CC50: 43.8 µM

## CC(=O)c1ccccc1-c1ccc(-c2ccnc(NC(=O)Nc3cc(N4CCOCC4)cc(C(F)(F)F)c3)n2)cn1
[1]
  GI50: 13 µM
  IC50: > 100 µM
  TGI: > 100 µM
  CC50: > 100 µM
[2]
  GI50: > 100 µM
  IC50: 6.89 µM
  LC50 (50% lethal concentration): > 100 µM
  TGI: > 100 µM
[3]
  growth at 0.001 µM: 101%
[4]
  growth at 0.001 µM: 94%
[5]
  growth at 0.001 µM: 110%
[6]
  growth at 0.001 µM: 92%
[7]
  growth at 0.001 µM: 100%
[8]
  growth at 0.001 µM: 103%
[9]
  growth at 0.1 µM: 91%
[10]
  growth at 0.1 µM: 87%
[11]
  growth at 0.1 µM: 109%
[12]
  growth at 0.1 µM: 98%
[13]
  growth at 0.01 µM: 102%
[14]
  growth at 10 µM: 48%
[15]
  growth at 10 µM: 56%
[16]
  growth at 0.01 µM: 94%
[17]
  growth at 0.01 µM: 108%
[18]
  growth at 10 µM: 68%
[19]
  growth at 10 µM: 69%
[20]
  growth at 10 µM: 10%
[21]
  growth at 10 µM: 98%
[22]
  growth at 10 µM: 46%
[23]
  growth at 10 µM: 66%
[24]
  growth at 0.1 µM: 84%
[25]
  growth at 1 µM: 48%
[26]
  growth at 0.01 µM: 91%
[27]
  growth at 1 µM: 40%
[28]; K562, 48 h
  GI50: > 100 µM
  IC50: > 100 µM
  TGI: > 100 µM
  CC50: > 100 µM
[29]
  growth at 1 µM: 96%
[30]
  growth at 1 µM: 42%
[31]
  GI50: 2.95 µM
  IC50: > 100 µM
  TGI: > 100 µM
  CC50: > 100 µM
